Broadly, the Ki is a measure of affinity in units of concentration, obtained from inhibition or displacement. The Emax is the maximal effect, on the per cent scale that the assay sets. The term IC50 denotes the midpoint of a concentration-inhibition curve. By ED50 is commonly meant the dose that gives a 50% effect, or the effect in half of the subjects.

17 compounds from ChEMBL document CHEMBL1140920, “Design, synthesis, and biological evaluation of 6alpha- and 6beta-N-heterocyclic substituted naltrexamine derivatives as mu opioid receptor selective antagonists” (J Med Chem, 2009) can be followed below.

A short description of assay [1]: Selectivity ratio of Ki for monocloned delta opioid receptor to Ki for monocloned mu opioid receptor. In outline:
(§1)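 CHO cell membranes expressing cloned receptor incubated with radioligand plus varying test drug concentrations, 30 °C, 1 h. IC50 from linear regression of Hill plots, converted to Ki by Cheng-Prusoff; selectivity as Ki ratios.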

Assay [2] is described as follows: Selectivity ratio of Ki for monocloned kappa opioid receptor to Ki for monocloned mu opioid receptor. In outline:
as §1

In assay [3] the target is T1, Mu-type opioid receptor (Homo sapiens, UniProt P35372). The assay is described as follows: Activity at monocloned mu opioid receptor expressed in CHO cells by [35S]GTPgammaS binding assay relative to DAMGO. The class given is functional, cell-based. In general terms: GTPγS is a poorly hydrolysed GTP analogue; its binding reports G protein activation.
T1 sequence (P35372 whole entry): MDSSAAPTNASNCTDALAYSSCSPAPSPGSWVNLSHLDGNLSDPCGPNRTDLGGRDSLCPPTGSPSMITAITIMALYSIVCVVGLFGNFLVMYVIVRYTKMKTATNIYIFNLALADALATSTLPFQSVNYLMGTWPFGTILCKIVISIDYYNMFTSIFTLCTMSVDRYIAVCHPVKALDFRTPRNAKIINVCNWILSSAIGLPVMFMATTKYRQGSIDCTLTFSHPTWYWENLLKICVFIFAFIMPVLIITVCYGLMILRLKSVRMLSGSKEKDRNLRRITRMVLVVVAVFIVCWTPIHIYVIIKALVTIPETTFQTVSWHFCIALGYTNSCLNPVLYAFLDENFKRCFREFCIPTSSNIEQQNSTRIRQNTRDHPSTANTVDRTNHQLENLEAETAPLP
For assay [4], the target named is Kappa-type opioid receptor (Homo sapiens, UniProt P41145). Briefly: Displacement of [3H]norBNI from monocloned kappa opioid receptor expressed in CHO cells. The class given is cell-based. In outline:
as §1

For assay [5], the target named is T1, Mu-type opioid receptor. The assay is described as follows: Displacement of [3H]naloxone from monocloned mu opioid receptor expressed in CHO cells. The assay is classed as cell-based. In outline: as §1
A general note: Loss of bound radioactivity is the signal in a displacement assay; it reports binding, not function.

Assay [6] concerns Mus musculus. Briefly: Inhibition of morphine-induced antinociception in sc dosed Swiss Webster mouse assessed as dose producing 50% antagonism of morphine response preincubated for 5 mins before the addition of morphine assessed after 20 mins by warm water tail immersion test. The class given is functional.
Assay [7] addresses Delta-type opioid receptor (Homo sapiens, UniProt P41143). Briefly: Displacement of [3H]NTI from monocloned delta opioid receptor expressed in CHO cells. The class given is cell-based. In a few lines: as §1
Assay [8] concerns the target T1, Mu-type opioid receptor. Briefly: Activity at monocloned mu opioid receptor expressed in CHO cells by [35S]GTPgammaS binding assay. The class given is functional, cell-based. In outline:
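Membranes from CHO cells stably expressing cloned MOR, the same membranes as used for binding. [35S]GTPγS binding as the functional read-out. Potency also reported. n = 3.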

Assay [9] in a line: Binding affinity to mu opioid Y210A mutant receptor expressed in CHO cells. The assay is classed as cell-based.
For assay [10], the target named is T1, Mu-type opioid receptor. Briefly: biochemical.
Assay [11] in a line: Binding affinity to mu opioid W318A mutant receptor expressed in CHO cells. The class given is cell-based.
Assay [12] concerns Mus musculus. The assay is described as follows: Induction of antinociception in sc dosed Swiss Webster mouse after 20 mins by warm water tail immersion test. The assay is classed as functional.

Kappa-type opioid receptor, sequence (P41145 whole entry): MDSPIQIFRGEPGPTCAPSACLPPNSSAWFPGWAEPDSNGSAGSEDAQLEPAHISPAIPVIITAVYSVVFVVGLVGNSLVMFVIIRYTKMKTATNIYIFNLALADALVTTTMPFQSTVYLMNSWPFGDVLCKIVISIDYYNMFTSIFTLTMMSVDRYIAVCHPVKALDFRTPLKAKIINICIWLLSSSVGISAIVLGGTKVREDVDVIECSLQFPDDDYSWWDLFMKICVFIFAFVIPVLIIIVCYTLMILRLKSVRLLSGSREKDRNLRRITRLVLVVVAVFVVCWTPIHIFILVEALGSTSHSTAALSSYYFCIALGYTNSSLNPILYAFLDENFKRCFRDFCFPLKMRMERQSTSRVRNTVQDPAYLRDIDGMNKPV
Delta-type opioid receptor, sequence (P41143 whole entry): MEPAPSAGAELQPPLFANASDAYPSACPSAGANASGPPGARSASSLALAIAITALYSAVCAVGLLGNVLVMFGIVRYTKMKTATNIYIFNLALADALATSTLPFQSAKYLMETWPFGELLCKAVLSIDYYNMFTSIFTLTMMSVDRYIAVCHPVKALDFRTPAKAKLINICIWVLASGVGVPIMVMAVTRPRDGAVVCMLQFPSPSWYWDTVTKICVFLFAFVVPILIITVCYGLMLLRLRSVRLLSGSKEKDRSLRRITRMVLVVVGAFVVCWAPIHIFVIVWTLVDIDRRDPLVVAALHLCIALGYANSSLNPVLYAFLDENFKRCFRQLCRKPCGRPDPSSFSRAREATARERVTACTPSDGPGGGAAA

Consider `COc1cccc2c1[C@]13CCN(CC4CC4)[C@H](C2)[C@]1(OC)CCC(=O)C3`, for which the results for the Ratio Ki in [1] and in [2] were 40 and 45, respectively.
With `O=C(N[C@H]1CC[C@@]2(O)[C@H]3Cc4ccc(O)c5c4[C@@]2(CCN3CC2CC2)[C@H]1O5)c1cnc2ccccc2c1`, the Activity on Mu-type opioid receptor [3] worked out at 44.8%; in the assay with Mus musculus [6], 4.45 mg/kg. In addition, the Ki in assay [4] was 1.81 nM; at Mu-type opioid receptor [5], 0.12 nM; in assay [7], 32.2 nM. For the same compound, the results for the Ratio Ki in [1] and in [2] were 277 and 16, respectively. Further, on Mu-type opioid receptor [8], the Emax came out at 164%. Moreover, the EC50 at Mu-type opioid receptor [8] (read-out: EC50) was found to be 2.29 nM.
Consider `O=C(N[C@@H]1CC[C@@]2(O)[C@H]3Cc4ccc(O)c5c4[C@@]2(CCN3CC2CC2)[C@H]1O5)c1cccnc1`, for which the Activity on Mu-type opioid receptor [3] amounted to 29.1%; with Mus musculus [6], 1.38 mg/kg. Besides, the Ki in [4] stood at 5.42 nM; on Mu-type opioid receptor [5], 0.14 nM; in [7], 192 nM. Moreover, the results for the Ratio Ki in assay [1] and in assay [2] were 1410 and 40, respectively. For the same compound, on Mu-type opioid receptor [8], the Emax worked out at 107%. For the same compound, on Mu-type opioid receptor [8] (read-out: EC50), the EC50 came out at 0.33 nM.
For the compound `O=C(N[C@H]1CC[C@@]2(O)[C@H]3Cc4ccc(O)c5c4[C@@]2(CCN3CC2CC2)[C@H]1O5)c1cccnc1`, the values for the Activity on Mu-type opioid receptor [3] and in the assay on Mus musculus [6] were 44.8% and 36.77 mg/kg, respectively. For the same compound, the Ki stood at 77.2 nM in assay [4], 0.15 nM at Mu-type opioid receptor [5] and 40.8 nM in assay [7]. The Ratio Ki was 265 in [1] and 501 in [2]. Further, the Emax at Mu-type opioid receptor [8] amounted to 164%. For the same compound, the EC50 on Mu-type opioid receptor [8] (read-out: EC50) came out at 1.01 nM.
As for `O=C(N[C@H]1CC[C@@]2(O)[C@H]3Cc4ccc(O)c5c4[C@@]2(CCN3CC2CC2)[C@H]1O5)c1ccc2ccccc2c1`, the results for the Ki (in assay [4]; at Mu-type opioid receptor [5]; in assay [7]) were 609 nM, 8.36 nM and 518 nM, respectively. The Ratio Ki was determined as 62 in assay [1] and 73 in assay [2].
Turning to `O=C(N[C@@H]1CC[C@@]2(O)[C@H]3Cc4ccc(O)c5c4[C@@]2(CCN3CC2CC2)[C@H]1O5)c1cnc2ccccc2c1`, the Activity on Mu-type opioid receptor [3] came out at 53.4%; in the assay on Mus musculus [6], 42.55 mg/kg. Moreover, the values for the Ki (in assay [4]; on Mu-type opioid receptor [5]; in assay [7]) were 0.57 nM, 0.07 nM and 11.6 nM, respectively. The Ratio Ki in assay [1] was 157; in assay [2], 8. The compound further had an Emax at Mu-type opioid receptor [8] of 196%. The EC50 at Mu-type opioid receptor [8] (cho) is reported as 0.29.
Consider `O=C(N[C@@H]1CC[C@@]2(O)[C@H]3Cc4ccc(O)c5c4[C@@]2(CCN3CC2CC2)[C@H]1O5)c1ccccn1`, for which the Activity was 41.1% at Mu-type opioid receptor [3] and 0.33 mg/kg in the assay with Mus musculus [6]. Besides, the Ki in assay [4] was 278 nM; at Mu-type opioid receptor [5], 5.85 nM; in assay [7], 215 nM. Moreover, the Ratio Ki in assay [1] came out at 37; in assay [2] it was 47. Also, the maximum response (Emax) on Mu-type opioid receptor [8] turned out to be 151%. Moreover, the EC50 on Mu-type opioid receptor [8] (read-out: EC50) was found to be 26.3 nM.
Regarding `O=C(N[C@H]1CC[C@@]2(O)[C@H]3Cc4ccc(O)c5c4[C@@]2(CCN3CC2CC2)[C@H]1O5)c1cc2ccccc2cn1`, the results for the IC50 (in [9]; against Mu-type opioid receptor [10]; in assay [11]) were 3.31 nM, 5.42 nM and over 1000 nM, respectively. This compound also gave an Activity at Mu-type opioid receptor [3] of 15.8%. The Ki in assay [4] stood at 26.5 nM; at Mu-type opioid receptor [5], 0.55 nM; in [7] it was 132 nM. Moreover, the Ratio Ki is 241 in [1] and 48 in assay [2]. The Emax on Mu-type opioid receptor [8] is 58%. Also, the EC50 on Mu-type opioid receptor [8] (read-out: EC50) was found to be 4.36 nM.
On Mu-type opioid receptor [3], `O=C(N[C@@H]1CC[C@@]2(O)[C@H]3Cc4ccc(O)c5c4[C@@]2(CCN3CC2CC2)[C@H]1O5)c1ccncc1` showed an Activity of 22.7%. The same compound yielded an Emax on Mu-type opioid receptor [8] of 83.3%. This compound also displayed an IC50 in [11] of over 1000 nM.
Take `O=C(N[C@H]1CC[C@@]2(O)[C@H]3Cc4ccc(O)c5c4[C@@]2(CCN3CC2CC2)[C@H]1O5)c1ccc2ccccc2n1`: on Mu-type opioid receptor [3], the Activity was 65.4%. Also, the results for the inhibition constant Ki (in [4]; on Mu-type opioid receptor [5]; in assay [7]) were 9.84 nM, 0.21 nM and 148 nM, respectively. The Ratio Ki in assay [1] was determined as 693; in assay [2] it was 46. At Mu-type opioid receptor [8], this compound showed an Emax of 240%. At Mu-type opioid receptor [8] (read-out: EC50), the EC50 stood at 0.09 nM. In the assay on Mus musculus [12], this compound came in with an ED50 of 4.57 mg/kg.
Regarding `O=C(N[C@H]1CC[C@@]2(O)[C@H]3Cc4ccc(O)c5c4[C@@]2(CCN3CC2CC2)[C@H]1O5)c1ccccn1`, the values for the Activity on Mu-type opioid receptor [3] and in the assay on Mus musculus [6] were 37.8% and 0.89 mg/kg, respectively. The Ki worked out at 223 nM in assay [4], 2.65 nM on Mu-type opioid receptor [5] and 64.5 nM in assay [7]. Moreover, the Ratio Ki in assay [1] came to 24; in assay [2], 84. This compound displayed an Emax on Mu-type opioid receptor [8] of 134%. Besides, the EC50 on Mu-type opioid receptor [8] (read-out: EC50) came to 23.9 nM.
As to `O=C(N[C@@H]1CC[C@@]2(O)[C@H]3Cc4ccc(O)c5c4[C@@]2(CCN3CC2CC2)[C@H]1O5)c1ccccc1`, the Ki in assay [4] was determined as 7.79 nM; at Mu-type opioid receptor [5] it was 0.92 nM.
`O=C(N[C@@H]1CC[C@@]2(O)[C@H]3Cc4ccc(O)c5c4[C@@]2(CCN3CC2CC2)[C@H]1O5)c1ccc2ccccc2n1` came in with an Activity at Mu-type opioid receptor [3] of 40.9%. Besides, the inhibitory constant (Ki) in [4] stood at 5.04 nM; at Mu-type opioid receptor [5], 0.11 nM; in assay [7], 3.86 nM. Besides, the values for the Ratio Ki in assay [1] and in assay [2] were 36 and 47, respectively. On Mu-type opioid receptor [8], the Emax is 150%. On Mu-type opioid receptor [8] (read-out: EC50), the EC50 stood at 0.69 nM. This compound also gave an ED50 in the assay with Mus musculus [12] of 0.04 mg/kg.
Take `O=C(N[C@H]1CC[C@@]2(O)[C@H]3Cc4ccc(O)c5c4[C@@]2(CCN3CC2CC2)[C@H]1O5)c1ccncc1`: the Activity at Mu-type opioid receptor [3] came to 37.3%. In assay [4], this compound showed a Ki of 19.6 nM. Besides, the Emax at Mu-type opioid receptor [8] came out at 137%.
In the case of `O=C(N[C@H]1CC[C@@]2(O)[C@H]3Cc4ccc(O)c5c4[C@@]2(CCN3CC2CC2)[C@H]1O5)c1ccccc1`, the Ki in assay [4] was 41.7 nM; at Mu-type opioid receptor [5], 1.41 nM.
In the case of `O=C(N[C@@H]1CC[C@@]2(O)[C@H]3Cc4ccc(O)c5c4[C@@]2(CCN3CC2CC2)[C@H]1O5)c1ccc2ccccc2c1`, the Ki in [4] was found to be 65.3 nM; at Mu-type opioid receptor [5], 55.6 nM; in assay [7], 29.3 nM. Also, the Ratio Ki was 0.5 in assay [1] and 1 in assay [2].
`O=C(N[C@@H]1CC[C@@]2(O)[C@H]3Cc4ccc(O)c5c4[C@@]2(CCN3CC2CC2)[C@H]1O5)c1cc2ccccc2cn1` gave an Activity at Mu-type opioid receptor [3] of 33%. Besides, the Ki in assay [4] was 1.58 nM; at Mu-type opioid receptor [5] it was 0.1 nM; in assay [7], 15.4 nM. In addition, the Ratio Ki amounted to 156 in [1] and 16 in assay [2]. Further, the Emax on Mu-type opioid receptor [8] was 121%. For the same compound, the EC50 at Mu-type opioid receptor [8] (read-out: EC50) turned out to be 0.27 nM. The compound also showed an ED50 with Mus musculus [12] of 1.19 mg/kg.
